Blank lines part the entries; values can stand above or below the compound they belong to.
Legend:
MDCK cells [1] = assay: cAMP ELISA in forskolin-challenged MDCK cells; assay type: cell-based, canine; conditions: 15 min
Method in brief: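 MDCK cells in 2D culture (DMEM, 10% FBS) are pretreated for 1 h with test compound (3 µM), with or without roflumilast (100 nM), then challenged with forskolin (3 µM, 15 min). Intracellular and extracellular cAMP are measured with a commercial cAMP ELISA kit. Intracellular data are mean ± SD of n = 7 experiments; extracellular data come from three independent experiments.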

MDCK cells [2] = assay: MDCK cyst assay; assay type: cell-based, canine
OX161 cells = assay: OX161 cyst assay; assay type: cell-based, human
CFTR = CFTR assay; assay type: cell-based, canine; conditions: 100 nM PGE2
human long form PDE4D5 = human long form PDE4D5 (Homo sapiens, UniProt Q08499); assay: cAMP phosphodiesterase assay, long isoform PDE4D5; assay type: biochemical
Sequence of human long form PDE4D5 (Q08499 1-745 isoform Q08499-6): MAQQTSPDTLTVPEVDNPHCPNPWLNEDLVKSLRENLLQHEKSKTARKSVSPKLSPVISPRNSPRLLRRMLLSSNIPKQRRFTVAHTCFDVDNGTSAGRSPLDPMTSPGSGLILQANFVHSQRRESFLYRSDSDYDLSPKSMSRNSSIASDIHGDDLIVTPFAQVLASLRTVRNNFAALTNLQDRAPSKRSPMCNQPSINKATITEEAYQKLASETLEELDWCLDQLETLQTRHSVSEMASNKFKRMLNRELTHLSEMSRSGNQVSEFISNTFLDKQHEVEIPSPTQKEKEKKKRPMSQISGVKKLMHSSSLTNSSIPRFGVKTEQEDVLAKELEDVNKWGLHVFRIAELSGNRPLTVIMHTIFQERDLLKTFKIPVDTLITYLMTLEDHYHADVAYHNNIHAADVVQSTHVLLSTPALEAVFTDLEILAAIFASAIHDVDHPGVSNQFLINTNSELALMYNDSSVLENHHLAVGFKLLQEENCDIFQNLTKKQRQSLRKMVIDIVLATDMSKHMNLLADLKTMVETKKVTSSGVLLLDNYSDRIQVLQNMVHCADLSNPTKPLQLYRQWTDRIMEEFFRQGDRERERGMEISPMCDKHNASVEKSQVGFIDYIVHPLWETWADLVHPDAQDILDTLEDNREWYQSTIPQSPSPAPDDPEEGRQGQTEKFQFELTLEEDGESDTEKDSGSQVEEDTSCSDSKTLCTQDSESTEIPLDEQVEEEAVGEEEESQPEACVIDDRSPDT
Method in brief: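 Human PDE4D5 is expressed from pcDNA3.1 in transfected mammalian cells. The 100,000 × g supernatant of KHEM-buffer lysates (200 ng–1 µg protein) is assayed for cAMP hydrolysis for 10 min under linear conditions, with test compound at 3, 10, 30 and 100 µM. Velocity is analysed by Eadie–Hofstee plot to give Vmax and Km for cAMP.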

PDE4A4 = PDE4A4 (Homo sapiens, UniProt P27815); assay: cAMP phosphodiesterase assay, long isoform PDE4A4; assay type: biochemical; conditions: compared with the other long isoforms
Sequence of PDE4A4 (P27815 whole entry, canonical isoform): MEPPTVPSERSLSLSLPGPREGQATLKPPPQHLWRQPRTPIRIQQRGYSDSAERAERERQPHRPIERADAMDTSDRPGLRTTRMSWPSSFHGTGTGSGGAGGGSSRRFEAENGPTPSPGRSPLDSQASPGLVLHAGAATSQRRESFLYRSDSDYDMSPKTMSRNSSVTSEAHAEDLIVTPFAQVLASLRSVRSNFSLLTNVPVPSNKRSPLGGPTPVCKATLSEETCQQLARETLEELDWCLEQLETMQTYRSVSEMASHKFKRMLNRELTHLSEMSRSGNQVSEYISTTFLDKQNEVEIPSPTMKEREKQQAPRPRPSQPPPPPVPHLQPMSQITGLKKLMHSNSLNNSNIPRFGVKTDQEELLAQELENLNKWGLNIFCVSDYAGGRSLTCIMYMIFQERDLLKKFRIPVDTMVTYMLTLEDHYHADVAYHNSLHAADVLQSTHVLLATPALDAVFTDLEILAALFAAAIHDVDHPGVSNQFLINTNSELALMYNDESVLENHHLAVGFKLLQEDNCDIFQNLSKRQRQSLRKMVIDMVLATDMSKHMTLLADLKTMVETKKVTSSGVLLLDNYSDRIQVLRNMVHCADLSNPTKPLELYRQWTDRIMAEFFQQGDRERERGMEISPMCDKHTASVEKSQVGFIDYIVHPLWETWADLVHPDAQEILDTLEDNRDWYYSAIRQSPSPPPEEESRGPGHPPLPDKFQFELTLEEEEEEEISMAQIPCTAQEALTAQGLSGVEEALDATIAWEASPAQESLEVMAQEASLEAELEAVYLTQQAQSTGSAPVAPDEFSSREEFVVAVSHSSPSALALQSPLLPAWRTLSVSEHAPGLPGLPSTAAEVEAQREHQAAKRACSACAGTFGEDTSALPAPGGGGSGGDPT
Method in brief: (§1)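 PDE4 constructs were expressed from pcDNA3.1 (mutants by site-directed mutagenesis) after lipid transfection into mammalian cells. Lysate was spun at 2,000 × g for 10 min, then 100,000 × g for 30 min, and supernatant protein was measured by BCA. cAMP hydrolysis used 200 ng–1 µg protein per reaction for 10 min, within the linear range.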

PDE4B1 = PDE4B1 (Homo sapiens, UniProt Q07343); assay: cAMP phosphodiesterase assay, long isoform PDE4B1; assay type: biochemical
Sequence of PDE4B1 (Q07343 whole entry, species assumed, canonical isoform): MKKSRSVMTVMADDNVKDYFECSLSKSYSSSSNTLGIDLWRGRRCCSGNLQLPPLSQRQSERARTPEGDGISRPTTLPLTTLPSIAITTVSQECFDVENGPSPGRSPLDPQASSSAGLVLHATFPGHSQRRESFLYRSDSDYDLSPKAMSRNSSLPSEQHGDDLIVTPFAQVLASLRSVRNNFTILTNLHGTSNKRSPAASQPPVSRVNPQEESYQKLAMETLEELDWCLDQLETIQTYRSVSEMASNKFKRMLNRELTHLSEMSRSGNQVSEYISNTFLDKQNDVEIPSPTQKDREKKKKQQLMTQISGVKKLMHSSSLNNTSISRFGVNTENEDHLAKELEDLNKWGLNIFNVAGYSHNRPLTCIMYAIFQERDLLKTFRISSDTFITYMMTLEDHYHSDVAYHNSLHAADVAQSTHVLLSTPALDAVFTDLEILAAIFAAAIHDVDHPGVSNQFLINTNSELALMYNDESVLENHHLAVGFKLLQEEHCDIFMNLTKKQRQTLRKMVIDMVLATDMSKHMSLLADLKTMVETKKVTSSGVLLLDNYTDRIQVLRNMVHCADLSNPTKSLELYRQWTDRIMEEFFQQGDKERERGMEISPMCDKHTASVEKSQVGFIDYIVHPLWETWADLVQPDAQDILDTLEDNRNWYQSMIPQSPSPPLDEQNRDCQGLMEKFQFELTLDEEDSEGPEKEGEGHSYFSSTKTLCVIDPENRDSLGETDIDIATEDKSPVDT
Method in brief: (§2)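 PDE4 constructs, including site-directed mutants, are expressed from pcDNA3.1 in transfected mammalian cells. Cells are lysed mechanically in KHEM buffer (50 mM KCl, 10 mM EGTA, 50 mM Hepes, 1.92 mM MgCl2, pH 7.4). Lysate is cleared at 2,000 × g for 10 min, then 100,000 × g for 30 min. Supernatant (200 ng–1 µg protein per reaction, BCA) is assayed for cAMP hydrolysis for 10 min under linear conditions.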

PDE4C3 = PDE4C3 (Homo sapiens, UniProt Q08493); assay: cAMP phosphodiesterase assay, long isoform PDE4C3; assay type: biochemical
Sequence of PDE4C3 (Q08493 1-680 isoform Q08493-3, species assumed): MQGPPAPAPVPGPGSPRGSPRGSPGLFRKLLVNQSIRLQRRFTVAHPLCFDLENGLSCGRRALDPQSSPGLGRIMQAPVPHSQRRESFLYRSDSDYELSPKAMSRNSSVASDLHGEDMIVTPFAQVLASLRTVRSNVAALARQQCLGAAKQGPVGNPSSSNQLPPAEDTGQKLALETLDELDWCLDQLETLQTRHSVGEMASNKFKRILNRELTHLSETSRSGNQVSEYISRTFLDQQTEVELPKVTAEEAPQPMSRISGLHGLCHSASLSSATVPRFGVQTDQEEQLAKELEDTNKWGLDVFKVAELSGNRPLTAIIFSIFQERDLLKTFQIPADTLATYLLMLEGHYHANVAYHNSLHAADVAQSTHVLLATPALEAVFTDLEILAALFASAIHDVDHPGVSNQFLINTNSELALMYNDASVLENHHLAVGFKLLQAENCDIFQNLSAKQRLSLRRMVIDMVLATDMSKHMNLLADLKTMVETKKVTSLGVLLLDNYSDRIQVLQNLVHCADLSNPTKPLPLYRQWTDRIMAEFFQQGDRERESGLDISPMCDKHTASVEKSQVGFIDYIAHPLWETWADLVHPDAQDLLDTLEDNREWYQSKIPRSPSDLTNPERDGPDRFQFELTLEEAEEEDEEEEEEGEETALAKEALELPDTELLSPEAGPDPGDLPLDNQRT
Method in brief: as §2

[3] = system: short isoforms of PDE4A, B, and D families; assay: cAMP phosphodiesterase assay, short PDE4 isoforms; assay type: biochemical
Method in brief: as §2

[4] = system: truncated core catalytic domain of PDE4D without UCR1, UCR2, and C-terminal tail; assay: cAMP phosphodiesterase assay, truncated catalytic domain construct; assay type: biochemical; conditions: n = 4
Method in brief: as §2

S133D-PDE4D5 = S133D-PDE4D5 (Homo sapiens, UniProt Q08499, S197D); assay: cAMP phosphodiesterase assay, MK2 phosphomimetic mutant; assay type: biochemical
Sequence of S133D-PDE4D5 (Q08499 1-745 isoform Q08499-6 S133D): as the sequence (Q08499 1-745 isoform Q08499-6) above, with S133D counted along it
Method in brief: as §1

S126D:S133D-PDE4D5 = S126D:S133D-PDE4D5 (Homo sapiens, UniProt Q08499, S190D/S197D); assay: cAMP phosphodiesterase assay, PKA/MK2 double phosphomimetic mutant; assay type: biochemical; conditions: relative to S126D-PDE4D5
Sequence of S126D:S133D-PDE4D5 (Q08499 1-745 isoform Q08499-6 S126D/S133D): as the sequence (Q08499 1-745 isoform Q08499-6) above, with S126D, S133D counted along it
Method in brief: as §2

Ser651Asp-PDE4D5 = Ser651Asp-PDE4D5 (Homo sapiens, UniProt Q08499, S715D); assay: cAMP phosphodiesterase assay, Erk phosphomimetic mutant; assay type: biochemical
Sequence of Ser651Asp-PDE4D5 (Q08499 1-745 isoform Q08499-6 S651D): as the sequence (Q08499 1-745 isoform Q08499-6) above, with S651D counted along it
Method in brief: as §1

DD1-R499D-PDE4D5 = DD1-R499D-PDE4D5 (Homo sapiens, UniProt Q08499, N238A/N239A/R237A/R563D); assay: cAMP phosphodiesterase assay, dimerization-deficient mutant; assay type: biochemical
Sequence of DD1-R499D-PDE4D5 (Q08499 1-745 isoform Q08499-6 R173A/N174A/N175A/R499D): as the sequence (Q08499 1-745 isoform Q08499-6) above, with R173A, N174A, N175A, R499D counted along it
Method in brief: as §1

MDCK cells [5] = assay: xCELLigence impedance-based proliferation assay; assay type: cell-based, canine; conditions: 2D culture; MR-L2 added 24 h after inception
Method in brief: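 MDCK cells are plated at 5,000 cells per well in 2D culture and left to adhere for 24 h. Test compound is then added, and cell number is followed by xCELLigence electrical-impedance monitoring.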

MDCK cells [6] = assay: DNA normalized ATP levels in MDCK cystic cultures; assay type: cell-based, canine; conditions: MR-L2 3 µM; ± SD
[7] = system: primary human ADPKD cells; assay: Primary human kidney cell cyst assay; assay type: cell-based
Method in brief: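 Primary epithelial cells from single kidney cysts of an ADPKD patient are grown in biogels with RenalCyte medium. Cysts form spontaneously or with 10 nM vasopressin, across graded test compound concentrations. Cysts are counted by manual imaging or automated whole-well imaging. Values are given as SD of four treatments.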

[8] = system: primary human ADPKD cells; assay: Primary human ADPKD cell viability; assay type: cell-based; conditions: unstimulated and vasopressin-treated cultures
Method in brief: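 Primary epithelial cells cultured from single kidney cysts of a patient with ADPKD, kept in supplier's proprietary media. For the cyst assay, cells were grown in biogels with RenalCyte media in 96- or 384-well format. Viability was read as luminescence-based detection of ATP as a function of living cells.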

Structure (SMILES): O=C(Nc1c(Cl)cncc1Cl)c1ccc(OC(F)F)c(OCC2CC2)c1 [roflumilast, reference compound]
effect on suppression of forskolin-stimulated cAMP accumulation by MR-L2 (3 µM) (MDCK cells [1]; roflumilast 100 nM cotreatment, forskolin 3 µM): ablated the suppressive effect of MR-L2
effect on suppression of cystogenesis by MR-L2 (3 µM) (MDCK cells [2]; roflumilast 100 nM, PGE2 300 nM): interdict the suppression of cystogenesis

Structure (SMILES): COc1ccc(C2CNC(=O)C2)cc1OC1CCCC1 (stereo not shown) [rolipram, reference compound]
effect on agonist-driven (PGE2-induced) cyst formation (MDCK cells [2]; increasing concentrations of rolipram): exacerbates agonist-driven cyst formation in a concentration-dependent manner
cystogenesis of OX161 cells (OX161 cells; challenge with rolipram, 3D culture): enhanced

Structure (SMILES): O=C(O)c1ccc(/C=C2\SC(=S)N(c3cccc(C(F)(F)F)c3)C2=O)cc1 [CFTRINH172, reference compound]
PGE2-induced membrane depolarization (CFTR; CFTR inhibitor 100 µM): reversed

mode of action on cAMP hydrolysis by PDE4D5 (human long form PDE4D5): reversible, noncompetitive activator
increase in activity over basal levels (human long form PDE4D5; maximally effective concentrations of MR-L2): ~60%
activation of PDE4B1 (PDE4B1): activates
activation of PDE4C3 (PDE4C3): activates
activation of short PDE4 isoforms [3]: did not activate
activation of truncated core catalytic domain of PDE4D [4]: does not activate
activation of S126D:S133D-PDE4D5 (S126D:S133D-PDE4D5): partially restore sensitivity
Structure (SMILES): CCc1nc(-c2ccc(Cl)c(F)c2)nn1CC(=O)NCc1cc(Cl)cc(Cl)c1 [MR-L2, 2-(3-(4-chloro-3-fluorophenyl)-5-ethyl-1H-1,2,4-triazol-1-yl)-N-(3,5-dichlorobenzyl)acetamide]
activation of PDE4A4 (PDE4A4): slightly enhanced magnitude of activation
activation of S133D-PDE4D5 (S133D-PDE4D5): activated by MR-L2 to a similar extent to wild-type PDE4D5
activation of Ser651Asp-PDE4D5 (Ser651Asp-PDE4D5): comparable increase in activity to that seen when employing wild-type PDE4D5
activation of DD1-R499D-PDE4D5 (DD1-R499D-PDE4D5): complete loss of sensitivity to activation
intracellular cAMP elevation in response to forskolin (MDCK cells [1]; 1-h pretreatment with MR-L2, forskolin 3 µM): significantly suppressed cAMP elevation
extracellular level of cAMP (MDCK cells [1]; MR-L2 3 µM, 1 h before forskolin 3 µM): significantly reduced
effect on cell number (cytotoxicity) (MDCK cells [5]): no effect
PGE2-stimulated cyst formation (MDCK cells [2]; MR-L2 3 µM, incremental PGE2 concentrations): suppressed
forskolin-induced cyst formation (MDCK cells [2]; MR-L2 3 µM, incremental forskolin concentrations): suppressed forskolin-induced cyst formation
EC50 (MDCK cells [2]; read-out: EC50, suppression of PGE2-induced cyst formation, PGE2 300 nM): 1000 nM
reduction in the ATP/DNA ratio (MDCK cells [6]): 15.6 ± 30%
PGE2-elicited CFTR activity (membrane depolarization) (CFTR; MR-L2 preincubation 40 min): clearly suppressed in a concentration-dependent manner
PGE2-stimulated cystogenesis of OX161 cells (OX161 cells; concentration-dependent): attenuated
number of cysts formed in 3D culture ([7]; unstimulated (spontaneous cyst formation)): clearly suppressed the number of cysts
number of cysts formed in 3D culture ([7]; vasopressin-treated (10 nM)): clearly suppressed the number of cysts
cell viability [8]: without adversely affecting cell viability

From publication PMC6613170 (Proceedings of the National Academy of Sciences of the …, 2019)
